Measured values of several laboratories.
Compare with care: the assays were run in different laboratories.
Technique: competition with immobilised ligand
RPS6KA3 C-terminal kinase domain: Ribosomal protein S6 kinase alpha-3, C-terminal kinase domain (RPS6KA3, Homo sapiens, UniProt P51812)
RPS6KA3 N-terminal kinase domain: Ribosomal protein S6 kinase alpha-3, N-terminal kinase domain (RPS6KA3, Homo sapiens, UniProt P51812)

CNC(=O)[C@@H]1CC[C@@H](n2c(-c3ccc4cnccc4c3)nc3ccc(C(=O)NCc4cccc(C(N)=O)c4)cc32)C1  remaining binding (RPS6KA3 C-terminal kinase domain; binding; 1 µM): 100%
N#Cc1ccccc1CSc1nnc2c(n1)[nH]c1ccccc12  remaining binding (RPS6KA3 N-terminal kinase domain; binding; 10 µM): 80%
CCN1CCN(Cc2ccc(C(=O)Nc3ccc(C)c(Oc4ccc5c(c4)CC(=O)N5)c3)cc2C(F)(F)F)CC1  remaining binding (RPS6KA3 C-terminal kinase domain; binding; 1 µM): 100%
COc1cnc(Nc2cccc(S(N)(=O)=O)c2)nc1N1CCN(c2ccccc2)C(=O)C1  remaining binding (RPS6KA3 C-terminal kinase domain; binding; 1 µM): 97%
N[C@@H]1CCN(c2nccc(-c3cnn4ncccc34)n2)C1  remaining binding (RPS6KA3 C-terminal kinase domain; binding; 1 µM): 41%
FC(F)(F)Oc1cccc(-c2cnc3ccc(-c4ccncc4)nn23)c1  remaining binding (RPS6KA3 C-terminal kinase domain; binding; 5 µM): 69%
Cc1cnn2ncc(-c3ccnc(N(C)C)n3)c2c1  remaining binding (RPS6KA3 C-terminal kinase domain; binding; 1 µM): 100%
COc1cnc(Nc2cccc(S(N)(=O)=O)c2)nc1N1CCN(c2ccccc2)CC1  remaining binding (RPS6KA3 N-terminal kinase domain; binding; 1 µM): 89%
CN(CCCC(F)(F)F)c1nccc(-c2cnn3ncccc23)n1  remaining binding (RPS6KA3 C-terminal kinase domain; binding; 1 µM): 100%
C=CC(=O)N1CCC(C(=O)NCC(=O)N2CCN(c3nc(-c4cnc(N)nc4C(F)F)nc(N4CCOCC4)n3)CC2)CC1  remaining binding (RPS6KA3 N-terminal kinase domain; binding; 1 µM): 85%
Cc1nccc(COC(=O)N2C[C@@H]3[C@@H](CNC(=O)c4ccc5[nH]nnc5c4)[C@@H]3C2)n1  remaining binding (RPS6KA3 C-terminal kinase domain; cell-free assay; 1 µM): 86%
O=C(c1ccc(Nc2ncc(Cl)c(-c3cc4ccccc4s3)n2)cc1)N1CCC(N2CCCC2)CC1  remaining binding (RPS6KA3 C-terminal kinase domain; binding; 1 µM): 77%
CN(C)c1nccc(-c2cnc3ncccn23)n1  remaining binding (RPS6KA3 C-terminal kinase domain; binding; 1 µM): 78%
CCCOc1ccc([C@H]2[C@H](C(=O)O)[C@@H](c3ccc4c(c3)OCO4)CN2CC(=O)Nc2c(CC)cccc2CC)cc1  remaining binding (RPS6KA3 N-terminal kinase domain; cell-free assay; 1 µM): 72%
F[C@@H]1CCN(c2nccc(-c3cnn4ncccc34)n2)C1  remaining binding (RPS6KA3 N-terminal kinase domain; binding; 1 µM): 100%
Nc1ncc2c(n1)-c1c([nH]c3ccc(C#CC4CC4)cc13)CCCC2  remaining binding (RPS6KA3 N-terminal kinase domain; binding; 1 µM): 73%
O=C(NCCCN1CCOCC1)c1ccc(Nc2nccc(-c3cc4ccccc4s3)n2)cc1  remaining binding (RPS6KA3 C-terminal kinase domain; binding; 1 µM): 73%
c1cncc(-c2cccc(Nc3nccc(NC4CCCCC4)n3)c2)c1  remaining binding (RPS6KA3 N-terminal kinase domain; binding; 10 µM): 42%
c1ccc(N2CCN(Cc3nc4ccccc4[nH]3)CC2)nc1  remaining binding (RPS6KA3 C-terminal kinase domain; binding; 1 µM): 100%
COc1ncc2cc3ccccc3nc2c1C#N  remaining binding (RPS6KA3 N-terminal kinase domain; cell-free assay; 5 µM): 89%
C[C@H]1CCN(c2nccc(-c3cnn4ncccc34)n2)C1  remaining binding (RPS6KA3 N-terminal kinase domain; binding; 1 µM): 78%
O=C(NCCCN1CCOCC1)c1ccc(Nc2ncc(Cl)c(-c3ccc(Cl)s3)n2)cc1  remaining binding (RPS6KA3 C-terminal kinase domain; binding; 1 µM): 100%
C[C@H](NC(=O)c1cnc2n1[C@](C)(Cc1ccc(C#N)cc1)C(=O)N2c1cc(Cl)c(F)c(Cl)c1)C(=O)NC1(c2ccccn2)CC1  remaining binding (RPS6KA3 N-terminal kinase domain; cell-free assay; 1 µM): 100%
Cc1cnc(Nc2ccc(C(=O)N3CCC(N4CCCC4)CC3)cc2)nc1-c1cc2ccccc2s1  remaining binding (RPS6KA3 N-terminal kinase domain; binding; 1 µM): 22%
O=C(Nc1c[nH]nc1C(=O)NC1CCNCC1)c1cc(F)cc(F)c1  remaining binding (RPS6KA3 C-terminal kinase domain; binding; 1 µM): 100%
O=C(Nc1ccc(Oc2ccc(F)cc2)cc1)N1CCc2ncccc2[C@H]1c1ccc(F)cc1  remaining binding (RPS6KA3 C-terminal kinase domain; cell-free assay; 1 µM): 97%
CN(C)c1nccc(-c2cnn3ncccc23)n1  remaining binding (RPS6KA3 N-terminal kinase domain; binding; 1 µM): 82%
O=C(c1ccc(Nc2nccc(-c3cc4ccccc4s3)n2)cc1)N1CCC(N2CCCC2)CC1  remaining binding (RPS6KA3 C-terminal kinase domain; binding; 1 µM): 66%
C[C@@]1(Cc2ccc(C#N)cc2)C(=O)N(c2cc(Cl)cc(Cl)c2)c2ncc(C(=O)NC3(c4nc(C5CCC5)no4)CC3)n21  remaining binding (RPS6KA3 C-terminal kinase domain; cell-free assay; 1 µM): 100%
O=C(c1ccc(Nc2ncc(Cl)c(-c3ccc(Cl)s3)n2)cc1)N1CCC(N2CCCC2)CC1  remaining binding (RPS6KA3 N-terminal kinase domain; binding; 1 µM): 30%
Cc1c(NC(=O)c2cc(C(N)=O)nc3cc(F)ccc23)c(C(F)(F)F)nn1Cc1ccc(C(C)(C)C)cc1  remaining binding (RPS6KA3 C-terminal kinase domain; cell-free assay; 1 µM): 100%
O=C(NCC1CCOCC1)c1n[nH]cc1NC(=O)c1c(F)cccc1F  remaining binding (RPS6KA3 N-terminal kinase domain; binding; 1 µM): 78%
O=C(O)[C@H]1[C@H](Cn2nnc3ccccc3c2=O)CC[C@@H]1C(=O)c1ccc(OCCC2CCOCC2)cc1  remaining binding (RPS6KA3 N-terminal kinase domain; cell-free assay; 1 µM): 81%
C[C@@H](c1ccc(-n2cnc3c(N)ncnc32)cc1)N1CCc2nn(C)c(Cc3ccccc3)c2C1=O  remaining binding (RPS6KA3 C-terminal kinase domain; binding; 0.1 µM): 94%
